Our source for the Activity values is ChEMBL document CHEMBL3102848, “Carbamazepine derivatives with P2X4 receptor-blocking activity” (Bioorg Med Chem, 2014).

In this assay the target is T1, P2X purinoceptor 4 (Homo sapiens) (UniProt Q99571).
T1 sequence (whole entry): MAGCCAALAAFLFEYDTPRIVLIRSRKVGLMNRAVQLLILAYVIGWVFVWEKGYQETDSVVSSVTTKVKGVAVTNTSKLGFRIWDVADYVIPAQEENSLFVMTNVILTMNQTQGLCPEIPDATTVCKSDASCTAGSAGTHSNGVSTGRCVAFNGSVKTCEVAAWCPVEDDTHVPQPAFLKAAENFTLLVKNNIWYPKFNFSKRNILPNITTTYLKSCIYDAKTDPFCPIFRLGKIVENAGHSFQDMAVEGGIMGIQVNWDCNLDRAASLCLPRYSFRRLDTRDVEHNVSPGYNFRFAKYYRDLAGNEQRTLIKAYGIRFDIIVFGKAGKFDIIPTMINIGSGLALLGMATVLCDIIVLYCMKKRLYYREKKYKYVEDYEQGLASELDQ
The assay is described as follows: Negative allosteric modulation of human P2X4 receptor expressed in human 1321N1 cells assessed as reduction in ATP-induced cytosolic calcium influx at 3 to 30 uM. In kind it is cell-based. The method in brief: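 1321N1 astrocytoma cells stably expressing human P2X4. Full ATP concentration–response curves (10^-8 to 10^-3 M) for intracellular calcium, recorded without inhibitor and with three fixed modulator levels (3, 10, 30). ATP EC50 and maximal effect (Emax, %) were derived for each condition.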

Activity calls are given as the source filed them. The calls are words filed in the database; no cut-off is given here.

For `CC(C)N(C(=O)N1c2ccccc2C=Cc2ccccc21)C(C)C`, the outcome was Active.
